This note sets out measurements from PubChem BioAssay AID463079 (The Scripps Research Institute Molecular Screening Center, 2010).

Structures are written as SMILES. Among all 330,000 compounds or so, about 2,000 (0.61%) were called active. Shown is part of a subset that was picked to be rich in actives. Unmarked numbers belong to inactive results.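 How the source made its calls: active means inhibition above that plate's mean sample inhibition plus 3 SD (cut at about 26% in these data); inactive means the rest.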

Broadly, the inhibition is the relative decrease from the control value, in per cent.

The assay can be described thus: nonselective Gq signaling inhibition in CHO cells – cell-based, fluorescence, Fluo-8 calcium dye, counter-screen for OX1R antagonist project, primary screen (AID 463079).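 Further: 0% = ATP-challenged DMSO wells and 100% = DMSO wells without ATP.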 The conditions noted are these: parental CHO-K1, ATP-induced calcium, Fluo-8 fluorescence; at 5.6 µM; stronger effect = higher value. An outline of the steps:
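Assay system: untransfected parental CHO cell line. Also added: ATP agonist challenge. Dosing: one dose, 5.6 µM nominal. Measured by: Fluo-8 fluorescence. Read-out: % inhibition. Benchmarks: ATP wells versus no-ATP DMSO wells. Repeats: no replicates.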
With `ClC(Cl)(Cl)c1ccccc1`, the inhibition is 2.74%.
`Cc1cccc(OP(=O)(Oc2cccc(C)c2)OC(c2ccccc2)C(F)(F)F)c1` (stereo not given): the inhibition was 43% (active).
`CCCCCCCCCCCCn1ccc(=N)cc1`: the inhibition is 40% (active).
For the compound `CCN(CC)P(=O)(Oc1cccc(C)c1)N(CC)CC`, the inhibition is -16.2%.
Take `CN1CCC(N(C)Cc2cccnc2)CC1`: the inhibition was -10.6%.
Next, `CCOC(=O)c1c(C)c(C(=O)N2CCC3(CC2)OCCO3)c(C)n1CC`: -3.29%; `CN(C)S(=O)(=O)c1cc(C(=O)N2CCC(C(=O)O)(c3ccccc3)CC2)ccc1Cl`: -3.89%; `O=C1C2(Cl)C3(Cl)C4(Cl)C(Cl)(Cl)C5(Cl)C3(Cl)C1(Cl)C5(Cl)C24Cl` (stereo not given): 48.6% (active).
To `O=C1NC(=O)C(CCc2ccccn2)(Cc2cccc(Cl)c2Cl)C(=O)N1c1ccc(Br)cc1` (stereo not given) belongs -47.9%; to `CC1=C(C(=O)Nc2ccccc2)S(=O)(=O)CCO1`, -5.31%.
In the case of `O=C(CSC1c2ccccc2-c2ccccc21)N/N=C/c1ccccc1`, the inhibition is -10.8%.
To `Nc1ccc([N+](=O)[O-])cc1` belongs -2.28%; to `CCN(CC)C(=O)c1ccc(NC(=O)c2cc(-n3cnnc3)ccc2Cl)cc1`, -4.65%; to `c1ccc(CC2CCCCN2)cc1` (stereo not given), -2.34%.
Take `COC(=O)N(c1ccc(OC)cc1)P1(=S)OCCC(C)O1` (stereo not given): the inhibition was -5.5%.
